One may read the IC50 as the concentration needed to halve the response being measured. Low values mean inhibition by little substance, high ones a need for much substance.

The source made the active and inactive calls. No cut-off for these calls is given here.

The first experiment has as its system Trichomonas vaginalis. Kind of experiment: Inhibition of Trichomonas vaginalis uridine nucleoside ribohydrolase using 5-fluorouridine as substrate at 0.04 to 200 uM after 40 mins by NMR spectrometric analysis. The procedure, abridged:
(§1)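 UNH at 80 nM in 50 mM potassium phosphate, 0.3 M KCl, pH 6.5, with 10% 2H2O. Test compounds added from DMSO solutions and mixed thoroughly. Reaction read at the 40 min time point. Screening was done at 50 μM in mixtures of three. IC50 determinations used final assay concentrations from 200 μM to 0.04 μM.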
With `N[C@@H](C(=O)N[C@@H]1C(=O)N2C(C(=O)O)=C(CSc3c[nH]nn3)CS[C@H]12)c1ccc(O)cc1`, the Active/inactive screening call is “Active”.

With `Oc1cc2c(cc1O)[C@H]1c3ccccc3CN[C@@H]1CC2` (relative stereo), the Active/inactive screening call is “Active”.

Regarding `CN(C)[C@@H]1C(O)=C(C(N)=O)C(=O)[C@@]2(O)C(O)=C3C(=O)c4c(O)cccc4[C@@](C)(O)[C@H]3[C@H](O)[C@@H]12`, the Active/inactive screening call is “Active”. On to `Oc1ccc2c3c1O[C@H]1c4[nH]c5ccccc5c4C[C@@]4(O)[C@@H](C2)N(CC2CC2)CC[C@]314`, for which the inhibition result was “Active”. Turning to `O=C(O[C@@H]1Cc2c(O)cc(O)cc2O[C@@H]1c1cc(O)c(O)c(O)c1)c1cc(O)c(O)c(O)c1`, the inhibition result was “Active”. For the molecule `CCOC(=O)C1=C(C)NC(C)=C(C(=O)OC)C1c1cccc([N+](=O)[O-])c1` (stereo unspecified), the Active/inactive screening call is “Active”. For the molecule `CCOC(=O)C1=C(COCCN)NC(C)=C(C(=O)OC)C1c1ccccc1Cl` (stereo unspecified), the inhibition entry was “Active”. Take `COCCCOc1ccnc(C[S+]([O-])c2nc3ccccc3[nH]2)c1C` (stereo unspecified) [RABEPRAZOLE]: the Active/inactive screening call is “Active”. `CC1=C(/C=C/C(C)=C/C=C/C(C)=C\C(=O)O)C(C)(C)CCC1`: the Active/inactive screening call is “Active”.

Turning to `CN[C@@H]1C[C@@H](c2ccc(Cl)c(Cl)c2)c2ccccc21` (relative stereo), the inhibition result is “Active”. Turning to `CCC1=C[C@@H]2CN(C1)Cc1c([nH]c3ccccc13)[C@@](C(=O)OC)(c1cc3c(cc1OC)N(C)[C@H]1[C@@](O)(C(=O)OC)[C@H](OC(C)=O)[C@]4(CC)C=CCN5CC[C@]31[C@@H]54)C2`, the Active/inactive screening call is “Active”. Regarding `CN(C)CCCN1c2ccccc2CCc2ccc(Cl)cc21`, the Active/inactive screening call was “Active”. On to `COc1ccnc(C[S+]([O-])c2nc3cc(OC(F)F)ccc3[nH]2)c1OC` (stereo unspecified) [PANTOPRAZOLE SODIUM], for which the Active/inactive screening call was “Active”. With `COC(=O)C1=C(C)NC(C)=C(C(=O)OCC(C)C)C1c1ccccc1[N+](=O)[O-]` (stereo unspecified), the Active/inactive screening call is “Active”. For `O=C1C(CC[S+]([O-])c2ccccc2)C(=O)N(c2ccccc2)N1c1ccccc1` (stereo unspecified), the Active/inactive screening call is “Active”.

As to `CC1=C(/C=C/C(C)=C/C=C/C(C)=C/C(=O)O)C(C)(C)CCC1`, the Active/inactive screening call was “Active”. Turning to `Sc1ncnc2nc[nH]c12`, the Active/inactive screening call was “Active”.

Turning to `COC(=O)C1=C(C)NC(C)=C(C(=O)OC)C1c1ccccc1[N+](=O)[O-]`, the inhibition entry was “Active”. As for `COC(=O)C1=C(C)NC(C)=C(C(=O)OCCN(C)Cc2ccccc2)C1c1cccc([N+](=O)[O-])c1` (stereo unspecified), the Active/inactive screening call is “Active”. Regarding `N[C@@H](C(=O)N[C@@H]1C(=O)N2C(C(=O)O)=C(Cl)CS[C@H]12)c1ccccc1`, the Active/inactive screening call was “Active”. With `CC(=O)Oc1ccccc1C(=O)Nc1ncc([N+](=O)[O-])s1`, the inhibition entry is “Active”.

`COc1ccc2[nH]c([S+]([O-])Cc3ncc(C)c(OC)c3C)nc2c1` (stereo unspecified) [OMEPRAZOLE]: the Active/inactive screening call was “Active”. Consider `CNC1=Nc2ccc(Cl)cc2C(c2ccccc2)=[N+]([O-])C1`, for which the inhibition result was “Active”.

Target in a further experiment: not listed separately
Nature of the experiment: Inhibition of Trichomonas vaginalis uridine nucleoside ribohydrolase using 5-fluorouridine as substrate after 40 mins by NMR spectrometric analysis. In a few lines: as §1
On to `COCCCOc1ccnc(C[S+]([O-])c2nc3ccccc3[nH]2)c1C` (stereo unspecified) [RABEPRAZOLE], for which inhibition was half-maximal at 0.3 µM (IC50). The same measure, in the same setting: as for `COc1ccnc(C[S+]([O-])c2nc3cc(OC(F)F)ccc3[nH]2)c1OC` (stereo unspecified) [PANTOPRAZOLE SODIUM], the figure is 14.5 µM; as for `COc1ccc2[nH]c([S+]([O-])Cc3ncc(C)c(OC)c3C)nc2c1` (stereo unspecified) [OMEPRAZOLE], 2.3 µM.

For the origin of these results see ChEMBL document CHEMBL3112434, “Identification of proton-pump inhibitor drugs that inhibit Trichomonas vaginalis uridine nucleoside ribohydrolase” (Bioorg Med Chem Lett, 2014).
